Source: ChEMBL document CHEMBL1148785, “Second generation tetrahydroquinoline-based protein farnesyltransferase inhibitors as antimalarials” (J Med Chem, 2007)

Assays:
Plasmodium falciparum [1] = assay: Inhibition of Plasmodium falciparum protein farnesyltransferase at 50 nM by scintillation proximity assay
Plasmodium falciparum [2] = assay: Inhibition of Plasmodium falciparum protein farnesyltransferase at 5 nM by scintillation proximity assay
Plasmodium falciparum [3] = assay: Inhibition of Plasmodium falciparum protein farnesyltransferase at 0.5 nM by scintillation proximity assay
Plasmodium falciparum [4] = assay: Antimalarial activity against Plasmodium falciparum 3D7; format: functional; settings: Plasmodium falciparum, 3D7; read-out: ED50 (the source's name)
Method in brief: (§1)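 Asynchronous culture in type A+ erythrocytes at 0.5% parasitemia and 0.5% hematocrit, grown in RPMI-1640 with 20% heat-inactivated human A+ plasma. Compound was serially diluted from a top final 5 µM, with DMSO vehicle as 100% growth. Plates ran 48 h at 37 °C under 5% CO2/5% O2/90% N2, then [3H]-hypoxanthine (0.3 µCi) for 24 h. Filter-harvested counts were corrected for the uninfected-RBC background. ED50 by linear regression; duplicates averaged.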

Plasmodium falciparum [5] = assay: Antimalarial activity against Plasmodium falciparum K1; format: functional; settings: Plasmodium falciparum, K1; read-out: ED50 (the source's name); method in brief: as §1

Row | inhibition (Plasmodium falciparum [1]) [%] | inhibition (Plasmodium falciparum [2]) [%] | inhibition (Plasmodium falciparum [3]) [%] | EC50 (Plasmodium falciparum [4]) [nM] | EC50 (Plasmodium falciparum [5]) [nM] | Compound
1 | 38 | 0 | 0 | 3000 | 2800 | Cn1cncc1CN1CC(N(CC2CCN(C(=O)Nc3ccc(Br)cc3)CC2)S(=O)(=O)c2ccccn2)Cc2cc(C#N)ccc21 (stereo not given)
2 | 10 | 1 | 4 | 3500 | > 5000 | Cn1cnc(CN2CC(N(CC(=O)NC(C)(C)C)S(=O)(=O)c3cccs3)Cc3cc(-c4ccccc4)ccc32)c1 (stereo not given)
3 | 99 | 35 | 87 | 70 | 81 | Cn1cncc1CN1CC(N(CC2CCN(C(=O)c3cccs3)CC2)S(=O)(=O)c2ccccn2)Cc2cc(C#N)ccc21 (stereo not given)
4 | 0 | 3 | 2 | > 5000 | > 5000 | Cc1nc(C)c(S(=O)(=O)N(CC(=O)NC(C)(C)C)C2Cc3cc(C#N)ccc3N(Cc3cncn3C)C2)s1 (stereo not given)
5 | 11 | 10 | 5 | > 5000 | > 5000 | Cn1cncc1CN1CC(N(CC(=O)NC(C)(C)C)S(=O)(=O)CCN)Cc2cc(C#N)ccc21 (stereo not given)
6 | 91 | 48 | 9 | 230 | 240 | Cn1cncc1CN1CC(N(CCNC(=O)OC(C)(C)C)S(=O)(=O)c2ccccn2)Cc2cc(C#N)ccc21 (stereo not given)
7 | 3 | 0 | 0 | > 5000 | > 5000 | Cc1oncc1S(=O)(=O)N(CC(=O)NC(C)(C)C)C1Cc2cc(C#N)ccc2N(Cc2cncn2C)C1 (stereo not given)
8 | 89 | 69 | 26 | 250 | 600 | CCN(CCCCN(C1Cc2cc(C#N)ccc2N(Cc2cncn2C)C1)S(=O)(=O)c1ccccn1)C(=O)OC (stereo not given)
9 | 98 | 13 | 66 | 550 | 650 | Cn1cncc1CN1CC(N(CC2CCN(C(=O)OCc3ccccc3)CC2)S(=O)(=O)c2ccccn2)Cc2cc(C#N)ccc21 (stereo not given)
10 | 99 | 31 | 91 | 35 | 65 | Cn1cncc1CN1CC(N(CC2CCN(C(=O)N3CCCC3)CC2)S(=O)(=O)c2ccccn2)Cc2cc(C#N)ccc21 (stereo not given)
11 | 95 | 68 | 6 | 18 | 45 | COC(=O)N(C)CCCN(C1Cc2cc(C#N)ccc2N(Cc2cncn2C)C1)S(=O)(=O)c1ccccn1 (stereo not given)
12 | 92 | 20 | 60 | 700 | 650 | Cn1cnc(S(=O)(=O)N2CCC(CN(C3Cc4cc(C#N)ccc4N(Cc4cncn4C)C3)S(=O)(=O)c3ccccn3)CC2)c1 (stereo not given)
13 | 95 | 91 | 67 | 12 | 16 | Cn1cncc1CN1CC(N(CCn2ccnc2)S(=O)(=O)c2ccccn2)Cc2cc(C#N)ccc21 (stereo not given)
14 | 11 | 5 | 1 | 2600 | 3600 | CCOc1ccccc1CN(C1Cc2cc(C#N)ccc2N(Cc2cncn2C)C1)S(=O)(=O)c1cn(C)cn1 (stereo not given)
15 | 100 | 38 | 93 | 65 | 45 | CC(C)NC(=O)N1CCC(CN(C2Cc3cc(C#N)ccc3N(Cc3cncn3C)C2)S(=O)(=O)c2ccccn2)CC1 (stereo not given)
16 | 92 | 61 | 10 | 2300 | 1900 | COC(=O)c1ccsc1S(=O)(=O)N(CC1CCN(C(=O)OC)CC1)C1Cc2cc(C#N)ccc2N(Cc2cncn2C)C1 (stereo not given)
17 | 98 | 90 | 24 | 10 | 5.5 | CC(C)COC(=O)N1CCC(CN(C2Cc3cc(C#N)ccc3N(Cc3cncn3C)C2)S(=O)(=O)c2cn(C)cn2)CC1 (stereo not given)
18 | 88 | 39 | 2 | 550 | 1700 | COC(=O)N1CCC(CN(C2Cc3cc(C#N)ccc3N(Cc3cncn3C)C2)S(=O)(=O)c2cccc3ccccc23)CC1 (stereo not given)
19 | 96 | 94 | 66 | 600 | 900 | COC(=O)c1cccc(CN(C2Cc3cc(C#N)ccc3N(Cc3cncn3C)C2)S(=O)(=O)c2ccccn2)n1 (stereo not given)
20 | 99 | 89 | 22 | 640 | 475 | C=C(C)CN(C1Cc2cc(-c3ccccc3)ccc2N(Cc2cn(C)cn2)C1)S(=O)(=O)c1cn(C)cn1 (stereo not given)
21 | 2 | 0 | 0 | > 5000 | > 5000 | Cn1cnc(CN2CC(N(CC(=O)NC(C)(C)C)S(C)(=O)=O)Cc3cc(-c4ccccc4)ccc32)c1 (stereo not given)

Row | inhibition (Plasmodium falciparum [1]) [%] | inhibition (Plasmodium falciparum [2]) [%] | inhibition (Plasmodium falciparum [3]) [%] | EC50 (Plasmodium falciparum [4]) [nM] | EC50 (Plasmodium falciparum [5]) [nM] | Compound
22 | 92 | 20 | 0 | 490 | 890 | Cn1cnc(S(=O)(=O)N(Cc2ncoc2-c2ccccc2)C2Cc3cc(C#N)ccc3N(Cc3cncn3C)C2)c1 (stereo not given)
23 | 99 | 81 | 24 | 138 | 105 | COC(=O)N1CCC(CN(C2Cc3cc(C#N)ccc3N(Cc3cncn3C)C2)S(=O)(=O)c2ccc3c(c2)OCCCO3)CC1 (stereo not given)
24 | 100 | 35 | 94 | 13 | 11.5 | CN(C)C(=O)N1CCC(CN(C2Cc3cc(C#N)ccc3N(Cc3cncn3C)C2)S(=O)(=O)c2ccccn2)CC1 (stereo not given)
25 | 99 | 89 | 17 | 70 | 210 | Cn1cnc(S(=O)(=O)N(Cc2cccnc2)C2Cc3cc(C#N)ccc3N(Cc3cncn3C)C2)c1 (stereo not given)
26 | 100 | 39 | 94 | 58 | 50 | Cn1cncc1CN1CC(N(CC2CCN(C(=O)C3CCCC3)CC2)S(=O)(=O)c2ccccn2)Cc2cc(C#N)ccc21 (stereo not given)
27 | 84 | 32 | 0 | 2150 | 1420 | Cn1cncc1CN1CC(N(CCCCON2C(=O)c3ccccc3C2=O)S(=O)(=O)c2ccccn2)Cc2cc(C#N)ccc21 (stereo not given)
28 | 97 | 88 | 36 | 75 | 60 | Cn1cc(S(=O)(=O)N(Cc2ccc(S(C)(=O)=O)cc2)C2Cc3cc(C#N)ccc3N(Cc3cncn3C)C2)cn1 (stereo not given)
29 | 100 | 86 | 26 | 21 | 8.5 | Cn1cnc(S(=O)(=O)N(CCc2cccs2)C2Cc3cc(C#N)ccc3N(Cc3cncn3C)C2)c1 (stereo not given)
30 | 97 | 91 | 55 | 130 | 130 | Cn1cnc(S(=O)(=O)N(CCc2c[nH]c3ccccc23)C2Cc3cc(C#N)ccc3N(Cc3cncn3C)C2)c1 (stereo not given)
31 | 99 | 91 | 12 | 355 | 350 | Cn1cnc(S(=O)(=O)N(CCOc2cccc3c2OCCO3)C2Cc3cc(C#N)ccc3N(Cc3cncn3C)C2)c1 (stereo not given)
32 | 99 | 95 | 30 | 56 | 65 | Cn1cnc(S(=O)(=O)N(Cc2ccc3nonc3c2)C2Cc3cc(C#N)ccc3N(Cc3cncn3C)C2)c1 (stereo not given)
33 | 94 | 62 | 23 | 175 | 175 | Cn1cc(S(=O)(=O)N(Cc2ccccc2F)C2Cc3cc(C#N)ccc3N(Cc3cncn3C)C2)cn1 (stereo not given)
34 | 99 | 82 | 8 | 65 | 70 | Cn1cnc(S(=O)(=O)N(CCc2ccccc2C(F)(F)F)C2Cc3cc(C#N)ccc3N(Cc3cncn3C)C2)c1 (stereo not given)
35 | 90 | 59 | 15 | 230 | 400 | COC(=O)N(C)CCCCN(C1Cc2cc(C#N)ccc2N(Cc2cncn2C)C1)S(=O)(=O)c1ccccn1 (stereo not given)
36 | 43 | 1 | 0 | 650 | 730 | CC(=O)N(Cc1ccccc1F)C1Cc2cc(C#N)ccc2N(Cc2cncn2C)C1 (stereo not given)
37 | 98 | 81 | 22 | 120 | 600 | Cn1cncc1CN1CC(N(CCc2ccccc2F)S(=O)(=O)c2ccccn2)Cc2cc(C#N)ccc21 (stereo not given)
38 | 93 | 62 | 9 | 200 | 300 | Cn1cnc(S(=O)(=O)N(CCN2CCCCC2)C2Cc3cc(C#N)ccc3N(Cc3cncn3C)C2)c1 (stereo not given)
39 | 94 | 14 | 62 | 140 | 200 | Cn1cncc1CN1CC(N(CC2CCN(C(=O)N3CCCCC3)CC2)S(=O)(=O)c2ccccn2)Cc2cc(C#N)ccc21 (stereo not given)
40 | 68 | 21 | 2 | > 5000 | > 5000 | COC(=O)N1CCC(CN(C2Cc3cc(C#N)ccc3N(Cc3cncn3C)C2)S(=O)(=O)c2ccc3oc(=O)ccc3c2)CC1 (stereo not given)
41 | 95 | 53 | 1 | 300 | 1500 | Cn1cncc1CN1CC(N(CCc2ccccc2C(F)(F)F)S(=O)(=O)c2ccccn2)Cc2cc(C#N)ccc21 (stereo not given)
